Source: PubChem
MT1-MMP act inh – blockers of MT1-MMP proenzyme processing, primary screen, HT1080 RFP-PRO-GFP cells, GFP/RFP fluorescence; Matrix metalloproteinase-14 (Homo sapiens), P50281; GFP/RFP ratio fluorescence, overnight; percent of plate control window, DMSO zero; GFP/RFP ratio change, % at 20 µM; 360,000 compounds, 0.061% hits; AID 651647, 2012;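 active = GFP/RFP ratio change of at least 30% with cell ATP level not reduced by more than half and red fluorescence within 50% of control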
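Material – HT1080 RFP-PRO-GFP cells · Control set – DMSO wells and RFP-L50D-GFP cells · Incubation – overnight cell settling, then overnight compound exposure, 37 °C, 5% CO2 · Compound dosing – single-point 20 µM compound, 1% DMSO · Read-out – GFP/RFP fluorescence ratio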
Arrestin-AP2 inh – inhibitors of beta-arrestin/AP2 binding, primary screen, biochemical, GPCR trafficking, flow cytometry | FITC-arrestin peptide / GST-AP2 beads; AP2 beta2 appendage carries R879A mutation | 340,000 compounds, 0.31% hits | inhibition, % at 10 µM | beta-arrestin 1 C-terminal peptide binding to AP2 beta2-adaptin appendage (human);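 active = inhibition above a set limit, near 3 SD of compounds lacking own fluorescence, cut at about 54% in these data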
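System: GST-AP2 R879A glutathione beads; medium: PBS, Tween 20 0.05%, BSA 0.1%; reagent: fluorescein-tagged arrestin peptide at 50 nM final; schedule: pre-incubation 12 min, peptide binding 1 h, room temperature; detection: flow cytometry, FL1 (488/535 nm); read-out: inhibition as reduced fluorescein signal on beads, percent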
SKN-1 inh – suppressors of acrylamide-induced Pgst-4::GFP reporter in worms, primary screen, SKN-1 inhibitor project, whole organism, uHTS, GFP/RFP fluorescence ratio, strain VP596; C. elegans VP596 Pgst-4::GFP/RFP ratio, 24 h; inhibition, % at 21.8 µM; 360,000 compounds, 0.49% hits; AID 624304, 2012;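 active = interference check ratio from 0.5 to 1.5 plus GFP to RFP signal ratio inhibition reaching or exceeding a fixed threshold, cut at about 30% in these data, passing the limit was not always enough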
Tb MetRS inh – T. brucei MetRS inhibitors, primary screen, biochemical, luminescence. methionyl-tRNA synthetase (Trypanosoma brucei brucei). purified T. brucei MetRS, ATP depletion, Kinase-Glo luminescence. inhibition, % at 11.9 µM. 360,000 compounds, 0.4% hits. AID 624268, 2012;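 active = inhibition above a per-plate cutoff of the control wells' mean inhibition plus 3 SD, cut at about 5.5% in these data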
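Test system – parasite MetRS enzyme · Reagent – substrates ATP, L-methionine and bulk Escherichia coli tRNA · Doses – 11.9 µM compound single dose, 0.9% DMSO · Times – 15 min enzyme-compound preincubation, 2 h reaction, 10 min detection, 25 °C · Signal – Kinase-Glo luminescence, ATP depletion format · Controls – DMSO-only wells as low control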
Rin1 Abl inh – inhibitors of Rin1-Abl protein binding, primary screen, biochemical, TR-FRET | Tyrosine-protein kinase ABL1 (Homo sapiens) + Ras and Rab interactor 1 (Homo sapiens), … | inhibition, % at 7.35 µM | 360,000 compounds, 0.4% hits | AID 588664, 2011; in the data active = inhibition above about 5%, passing the limit was not always enough
Arr AP2 CP1 – inhibitors of arrestin peptide binding to AP2, confirmation, biochemical, cherry pick 1, flow cytometry beads | shares compounds with Arrestin-AP2 inh | GST-AP2 beads, FITC arrestin peptide binding; GST-fused beta2-adaptin appendage, R879A mutant | inhibition, % at 10 µM | 1,300 compounds, 2% hits;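 active = inhibition above a set limit, roughly 3 SD of non-fluorescent compound noise, cut at about 38% in these data; inactive = inhibition at or below that limit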;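 also: loss of bead fluorescence from 50 nM FITC arrestin peptide bound to appendage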
Target sequence (P63010 whole entry, looked up, the tested form may be a part, one chain of several): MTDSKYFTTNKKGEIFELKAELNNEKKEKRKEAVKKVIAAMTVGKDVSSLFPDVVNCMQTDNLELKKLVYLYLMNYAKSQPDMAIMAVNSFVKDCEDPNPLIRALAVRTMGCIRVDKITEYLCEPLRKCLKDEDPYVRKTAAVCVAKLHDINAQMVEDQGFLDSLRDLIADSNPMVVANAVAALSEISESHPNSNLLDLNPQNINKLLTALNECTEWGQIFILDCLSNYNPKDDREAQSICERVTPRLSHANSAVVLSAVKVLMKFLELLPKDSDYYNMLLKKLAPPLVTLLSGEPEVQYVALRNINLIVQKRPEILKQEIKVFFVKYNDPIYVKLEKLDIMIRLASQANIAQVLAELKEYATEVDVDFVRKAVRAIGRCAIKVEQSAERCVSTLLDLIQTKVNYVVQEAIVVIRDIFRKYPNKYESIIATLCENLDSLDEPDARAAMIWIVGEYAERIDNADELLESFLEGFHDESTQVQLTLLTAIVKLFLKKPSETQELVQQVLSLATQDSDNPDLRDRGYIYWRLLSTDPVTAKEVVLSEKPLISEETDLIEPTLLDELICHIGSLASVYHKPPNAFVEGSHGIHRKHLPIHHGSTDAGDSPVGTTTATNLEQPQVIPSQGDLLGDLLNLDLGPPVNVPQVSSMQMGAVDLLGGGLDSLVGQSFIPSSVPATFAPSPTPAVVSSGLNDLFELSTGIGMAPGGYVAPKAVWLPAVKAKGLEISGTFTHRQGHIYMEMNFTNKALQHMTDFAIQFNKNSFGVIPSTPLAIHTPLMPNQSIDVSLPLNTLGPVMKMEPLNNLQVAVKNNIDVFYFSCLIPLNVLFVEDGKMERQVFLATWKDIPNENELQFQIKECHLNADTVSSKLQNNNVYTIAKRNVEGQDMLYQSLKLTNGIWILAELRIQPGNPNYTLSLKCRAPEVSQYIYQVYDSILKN
GST GSH counter – GST-fluorescein capture on glutathione beads, confirmation, artefact control for arrestin-AP2 inhibitor project, biochemical, cherry pick 1, flow cytometry; shares compounds with Arrestin-AP2 inh; GST-fluorescein binding to GSH beads, fluorescence, counter-screen; inhibition, % at 10 µM; 1,300 compounds, 2% hits; AID 588338, 2011;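 active = inhibition above 50%, about 3 SD of the inhibition seen with non-fluorescent compounds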;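 also: fluorescein maleimide labelled GST captured on 4 micron glutathione beads; higher means more loss of bead fluorescence from quenching or blocked binding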
Each line names hits and unclear results; the compound was inactive in the other large screens (follow-up assays come after a bar, where shown). Compounds with a hit are over-represented: about 1.6% of the library has one in this group of screens.

CC(C)C[C@@H]1NC(=O)[C@H](Cc2ccc(O)cc2)NC(=O)c2cc([N+](=O)[O-])cc(I)c2NCCC[C@@H](C(N)=O)NC1=O	none
Cc1cccc(OCC(=O)O/N=C(\N)c2ccncc2)c1	none
Cc1ccccc1CN1CCN(CC2CC2)CC1CCO (stereo not given)	Arrestin-AP2 inh 57 | Arr AP2 CP1 inactive | GST GSH counter inactive
Fc1ccc2nc(-c3ccccc3)ccc2c1	none (no result: Arrestin-AP2 inh)
CC1(C)CC(=O)C(CC(=O)c2ccccc2)=C(NN=C(N)N)C1	none (no result: Arrestin-AP2 inh)
CCc1nc2ccc(C(=O)N3CCN(C(=O)c4ccco4)CC3)cn2c1N(CC)Cc1cccc(Br)c1	none (no result: Arrestin-AP2 inh)
CC(C)Cn1c(N)c(C(=O)COC(=O)c2ccccc2F)c(=O)n(C)c1=O	none | Arr AP2 CP1 inactive | GST GSH counter inactive
COc1ccc(-c2cc(C(F)F)n3ncc(C(=O)N4CCCc5ccccc54)c3n2)cc1	Arrestin-AP2 inh 106 | Arr AP2 CP1 inactive | GST GSH counter 66
Cc1cc(O)ccc1N/C=C/c1onc(C)c1[N+](=O)[O-]	Arrestin-AP2 inh 99 | Arr AP2 CP1 inactive | GST GSH counter inactive
CCn1c(C)cc2c(c1=O)C(c1ccncc1)C(C#N)=C(N)O2 (stereo not given)	none
CCn1c(=O)n(CC)c2cc(N3CCCC3)c(NC(=O)c3ccc(C)cc3)cc21	none | Arr AP2 CP1 inactive
CN(C)S(=O)(=O)c1ccc(Cl)c(NC(=O)COC(=O)C2CSC3(C)CCC(=O)N23)c1 (stereo not given)	none | Arr AP2 CP1 inactive | GST GSH counter inactive
COC(=O)[C@@]12C[C@@H](CC(=O)NCCc3ccccc3OC)C(=O)N(Cc3ccco3)C1=CCC(C)(C)C2	none (no result: Arrestin-AP2 inh, Rin1 Abl inh)
CC(C)NC(=O)C1(C)CCN1C(=O)c1ccccc1 (stereo not given)	none (no result: Arrestin-AP2 inh)
O=C(NC1CCCCC1)C(c1ccc(C(F)(F)F)cc1)n1c(=O)c(-c2ccco2)nc2ccccc21 (stereo not given)	none (no result: Arrestin-AP2 inh, Rin1 Abl inh)
c1ccc2nc(-c3nccs3)ccc2c1	none
CC1(C(=O)Nc2cccc3ncccc23)CCN1C(=O)Cc1ccc(-c2ccccc2)cc1 (stereo not given)	none (no result: Arrestin-AP2 inh)
CSc1nnc(-c2ccc(Cl)cc2Cl)o1	none
COc1ccc2cc(C3CC=C(COC(C)=O)CN3S(=O)(=O)c3ccccc3[N+](=O)[O-])n(C(=O)OC(C)(C)C)c2c1 (stereo not given)	none (no result: Arrestin-AP2 inh, Rin1 Abl inh)
CCn1c(C)nc2cc(C(=O)NNC(=O)Nc3ccc(Cl)cc3)ccc21	Arrestin-AP2 inh 57 | Arr AP2 CP1 inactive | GST GSH counter inactive
Cc1c(C(=O)NC2CC(C)(C)NC(C)(C)C2)oc2c(Cl)cccc12	none (no result: Arrestin-AP2 inh)
CC(C)Cn1c(N)c(C(=O)COC(=O)c2cccn2C)c(=O)n(C)c1=O	none | Arr AP2 CP1 inactive | GST GSH counter inactive
CCn1c(NCc2ccc(N(C)C)cc2)nc2ccccc21	none
Cc1ccc(Cl)cc1N1CCN(C2CCCCC2NS(=O)(=O)c2ccccc2)CC1 (stereo not given)	none
CCOC(=O)COc1ccc2c(C#N)c3ccccn3c2c1	Arrestin-AP2 inh 56 | Arr AP2 CP1 inactive | GST GSH counter inactive
COc1ccc(Nc2nc(N/N=C/c3ccc(N(C)C)cc3)nc(C)c2[N+](=O)[O-])cc1	Arrestin-AP2 inh 103 | Arr AP2 CP1 inactive | GST GSH counter inactive
CCOc1ncccc1C(=O)Nc1cc(S(=O)(=O)N2CCCCC2)ccc1OC	none | Arr AP2 CP1 inactive | GST GSH counter inactive
CC(c1ccccc1)n1c(Cn2ncc3ccccc3c2=O)n[nH]c1=S (stereo not given)	Arrestin-AP2 inh 54 | Arr AP2 CP1 inactive | GST GSH counter inactive
CCOC(=O)C1=CCN(S(=O)(=O)c2ccccc2C)C1c1ccc(Cl)cc1 (stereo not given)	none (no result: Arrestin-AP2 inh)
COC(=O)Cn1c(=NC(=O)c2cc(-c3cccs3)nc3ccccc23)sc2cc(S(N)(=O)=O)ccc21	Arrestin-AP2 inh 63 | Arr AP2 CP1 inactive | GST GSH counter inactive
CN(CCc1ccccc1)C(=O)CC1C(=O)NCCN1Cc1ccccn1 (stereo not given)	none (no result: Arrestin-AP2 inh)
NC(=O)c1ccc(=O)n(Cc2ccc(F)c(F)c2)c1	none
O=C1/C(=C\c2ccc(-c3ccccc3Cl)o2)SC(=S)N1CC1CCCO1 (stereo not given)	Arrestin-AP2 inh 73 | Arr AP2 CP1 42 | GST GSH counter inactive
CCOc1ncccc1C(=O)Nc1cccc(S(=O)(=O)N2CCOCC2)c1	none | Arr AP2 CP1 inactive | GST GSH counter inactive
O=C(OC1CCOC1=O)c1ccc(S(=O)(=O)N2CCCCCC2)cc1 (stereo not given)	none
CCN(CC)c1ccc(C2Nc3cccc4cccc(c34)N2)cc1	none
COc1ccc(NC(=O)CCN(c2ccc(OC)cc2)S(=O)(=O)c2ccc(C)c(C)c2)cc1	Arrestin-AP2 inh 65 | Arr AP2 CP1 inactive | GST GSH counter inactive
CCCCCCn1c(SCC(=O)Nc2cc(C)on2)nc2ccccc2c1=O	none
Cc1csc(N=Nc2ccc(N(C)C)cc2)[n+]1[O-]	none (no result: Arrestin-AP2 inh)
Cc1ccc(OCc2cn3cccnc3n2)cc1	Arrestin-AP2 inh 67 | Arr AP2 CP1 inactive | GST GSH counter inactive
COc1ccc([C@H]2N[C@]3(CCCN(CC4CCCCC4)C3=O)[C@H]3C(=O)N(Cc4ccccc4)C(=O)[C@@H]23)cc1	none (no result: Arrestin-AP2 inh)
Nc1c(C(=O)NCc2cccs2)nnn1CC(=O)Nc1cccc(Cl)c1	Arrestin-AP2 inh 99 | Arr AP2 CP1 inactive | GST GSH counter inactive
C[C@@H]1Cc2[nH][nH]c(=O)c2[C@H](C)O1	none (no result: Arrestin-AP2 inh, Rin1 Abl inh)
